Measurements taken from ChEMBL document CHEMBL4043244, “Diverse amide analogs of sulindac for cancer treatment and prevention” (Bioorg Med Chem Lett, 2017).

How the values were obtained:
Assay type in all cases: functional
[1] = system: MDA-MB-231; assay: Growth inhibition of human MDA-MB-231 cells after 72 hrs by CellTiter-Glo reagent based assay; conditions: MDA-MB-231, 72 h
How it was run: (§1)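 Cancer cell lines (PC3 prostate, HT29 colorectal carcinoma, MDA-MB-231 breast) were screened by quantitative high-throughput screening in whole cells, and CC50 values were derived.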

[2] = system: PC-3; assay: Growth inhibition of human PC3 cells after 72 hrs by CellTiter-Glo reagent based assay; conditions: PC-3, 72 h; how it was run: as §1
[3] = system: HT-29; assay: Growth inhibition of human HT-29 cells after 72 hrs by CellTiter-Glo reagent based assay; conditions: HT-29, 72 h; how it was run: as §1

Structure (SMILES)	CC50 [1] [µM]	CC50 [2] [µM]	CC50 [3] [µM]
CSc1ccc(/C=C2/C(C)=C(CC(=O)NCc3cccnc3)c3cc(F)ccc32)cc1	7.36	18.5	4.83
CCN1CCC[C@H]1CNC(=O)CC1=C(C)/C(=C/c2ccc([S+](C)[O-])cc2)c2ccc(F)cc21 (some centres not stated)	> 50	> 50	19
COC(=O)[C@@H](C)NC(=O)CC1=C(C)/C(=C/c2ccc(SC)cc2)c2ccc(F)cc21	32	44.2	16.2
CSc1ccc(/C=C2/C(C)=C(CC(=O)N(C)CCN(C)S(=O)(=O)c3ccc(C)cc3)c3cc(F)ccc32)cc1	> 50	> 50	12.9
CC1=C(CC(=O)N(CCCNC(C)C)C(C)C)c2cc(F)ccc2/C1=C\c1ccc([S+](C)[O-])cc1 (configuration not stated)	> 50	48.3	16.3
CCN(CC)CCNC(=O)CC1=C(C)/C(=C/c2nc3ccccc3s2)c2ccc(F)cc21	3.54	4.48	1.12
CC1=C(CC(=O)N2CCN(c3ccncc3)CC2)c2cc(F)ccc2/C1=C\c1ccc([S+](C)[O-])cc1 (configuration not stated)	22.7	21.9	9.2
CC1=C(CC(=O)N(C)CCN(C)S(=O)(=O)c2cccc3ccccc23)c2cc(F)ccc2/C1=C\c1ccc([S+](C)[O-])cc1 (configuration not stated)	29.1	8.96	3.99
CNCCCN(C)C(=O)CC1=C(C)/C(=C/c2ccc([S+](C)[O-])cc2)c2ccc(F)cc21 (configuration not stated)	> 50	> 50	> 50
CCNCCN(CC)C(=O)CC1=C(C)/C(=C/c2ccc([S+](C)[O-])cc2)c2ccc(F)cc21 (configuration not stated)	> 50	> 50	18.2
CCN(CC)CCNC(=O)CC1=C(C)/C(=C/c2cc(OC)c(OC)c(OC)c2)c2ccc(F)cc21	12.3	13.9	5.42
CSc1ccc(/C=C2/C(C)=C(CC(=O)N(C)CCN(C)S(=O)(=O)c3ccc4ccccc4c3)c3cc(F)ccc32)cc1	> 50	> 50	35.3
CNCCN(C)C(=O)CC1=C(C)/C(=C/c2cc(OC)c(OC)c(OC)c2)c2ccc(F)cc21	17	23.1	8.05
CSc1ccc(/C=C2/C(C)=C(CC(=O)N3CCNCC3)c3cc(F)ccc32)cc1	3.69	6.5	2.47
CC1=C(CC(=O)NCCN(C)C)c2cc(F)ccc2/C1=C\c1ccncc1	18.1	28.9	6.89
COc1cc(/C=C2/C(C)=C(CC(=O)NCCN3CCCC3)c3cc(F)ccc32)cc(OC)c1OC	41.1	46.5	13.4
CC1=C(CC(=O)N(C)CCN(C)S(=O)(=O)c2ccc3ccccc3c2)c2cc(F)ccc2/C1=C\c1ccc([S+](C)[O-])cc1 (configuration not stated)	32.1	7.52	6.35
CSc1ccc(/C=C2/C(C)=C(CC(=O)NCc3cccs3)c3cc(F)ccc32)cc1	5.66	11	2.16
CSc1ccc(/C=C2/C(C)=C(CC(=O)N(C)CCN(C)S(=O)(=O)c3cccc4ccccc34)c3cc(F)ccc32)cc1	> 50	> 50	16.2
CCS(=O)(=O)N(C)CCN(C)C(=O)CC1=C(C)/C(=C/c2ccc(SC)cc2)c2ccc(F)cc21	10.1	14.3	4.2

Structure (SMILES)	CC50 [1] [µM]	CC50 [2] [µM]	CC50 [3] [µM]
COc1cc(/C=C2/C(C)=C(CC(=O)N(C)CCN(C)C)c3cc(F)ccc32)cc(OC)c1OC	10.8	11.4	4.68
CCN(CC)CCNC(=O)CC1=C(C)/C(=C/c2ccc([S+](C)[O-])cc2)c2ccc(F)cc21 (configuration not stated)	> 50	> 50	19.8
CSc1ccc(/C=C2/C(C)=C(CC(=O)N(C)CCN(C)S(=O)(=O)c3ccccc3)c3cc(F)ccc32)cc1	> 50	> 50	8.82
CCN(CC)CCN(CC)C(=O)CC1=C(C)/C(=C/c2ccc([S+](C)[O-])cc2)c2ccc(F)cc21 (configuration not stated)	> 50	> 50	18.4
CC1=C(CC(=O)NCCN(C)C)c2cc(F)ccc2/C1=C\c1ccc(S(C)(=O)=O)cc1	37.5	> 50	12.7
COC(=O)[C@H](C)NC(=O)CC1=C(C)/C(=C/c2ccc(SC)cc2)c2ccc(F)cc21	38.9	> 50	23.9
CC1=C(CC(=O)N2CCC[C@H]2CN2CCCC2)c2cc(F)ccc2/C1=C\c1ccc([S+](C)[O-])cc1 (some centres not stated)	> 50	> 50	20.2
CC1=C(CC(=O)N(C)CCN(C)C(=O)[C@@H](N)C(C)C)c2cc(F)ccc2/C1=C\c1ccc([S+](C)[O-])cc1 (some centres not stated)	> 50	> 50	30.2
COc1cc(/C=C2/C(C)=C(CC(=O)NCCN(C)C)c3cc(F)ccc32)cc(OC)c1OC	15.1	18.3	6.22
CSc1ccc(/C=C2/C(C)=C(CC(=O)NCCN3CCCCC3)c3cc(F)ccc32)cc1	5.42	5.36	1.65
CCN1CCC[C@H]1CNC(=O)CC1=C(C)/C(=C/c2nc3ccccc3s2)c2ccc(F)cc21	5.58	7.72	1.66
CCN(CCN(C)C)C(=O)CC1=C(C)/C(=C/c2ccc([S+](C)[O-])cc2)c2ccc(F)cc21 (configuration not stated)	> 50	> 50	18.2
CC1=C(CC(=O)N(C)CCN(C)S(=O)(=O)c2cccc3c(N(C)C)cccc23)c2cc(F)ccc2/C1=C\c1ccc([S+](C)[O-])cc1 (configuration not stated)	> 50	9.2	10.6
CC1=C(CC(=O)NCCC(C)C)c2cc(F)ccc2/C1=C\c1ccc([S+](C)[O-])cc1 (configuration not stated)	27.7	20.2	17.7
CC1=C(CC(=O)NCc2ccco2)c2cc(F)ccc2/C1=C\c1ccc([S+](C)[O-])cc1 (configuration not stated)	2.73	> 50	1
COc1cc(/C=C2/C(C)=C(CC(=O)N3CCC[C@H]3CN3CCCC3)c3cc(F)ccc32)cc(OC)c1OC	11.1	12.3	4.22
CCS(=O)(=O)N(C)CCN(C)C(=O)CC1=C(C)/C(=C/c2ccc([S+](C)[O-])cc2)c2ccc(F)cc21 (configuration not stated)	> 50	> 50	42.6
CCNCCN(CC)C(=O)CC1=C(C)/C(=C/c2ccc(SC)cc2)c2ccc(F)cc21	6.65	6.56	2.54
CCNCCCN(CC)C(=O)CC1=C(C)/C(=C/c2ccc(SC)cc2)c2ccc(F)cc21	3.03	3.92	1.38
CSc1ccc(/C=C2/C(C)=C(CC(=O)NCc3ccncc3)c3cc(F)ccc32)cc1	6.46	5.83	4.88

Structure (SMILES)	CC50 [1] [µM]	CC50 [2] [µM]	CC50 [3] [µM]
CCNCCCN(CC)C(=O)CC1=C(C)/C(=C/c2ccc([S+](C)[O-])cc2)c2ccc(F)cc21 (configuration not stated)	> 50	> 50	17.5
CC1=C(CC(=O)N(C)CCCN(C)C)c2cc(F)ccc2/C1=C\c1ccc([S+](C)[O-])cc1 (configuration not stated)	> 50	> 50	38.9
CSc1ccc(/C=C2/C(C)=C(CC(=O)NN3CCN(C)CC3)c3cc(F)ccc32)cc1	4.1	4.45	1.64
CSc1ccc(/C=C2/C(C)=C(CC(=O)NCCC(C)C)c3cc(F)ccc32)cc1	> 50	> 50	> 50
CSc1ccc(/C=C2/C(C)=C(CC(=O)NCc3ccccn3)c3cc(F)ccc32)cc1	13.7	13.6	10.3
CC1=C(CC(=O)N2CCC[C@H]2CN2CCCC2)c2cc(F)ccc2/C1=C\c1nc2ccccc2s1	3.61	4.25	1.58
CSc1ccc(/C=C2/C(C)=C(CC(=O)N(CCCNC(C)C)C(C)C)c3cc(F)ccc32)cc1	3.92	4.9	2.3
CC1=C(CC(=O)N2CCN(CCCN(C)C)CC2)c2cc(F)ccc2/C1=C\c1ccc([S+](C)[O-])cc1 (configuration not stated)	46.2	> 50	23.8
CSc1ccc(/C=C2/C(C)=C(CC(=O)N(C)CCN(C)S(C)(=O)=O)c3cc(F)ccc32)cc1	11.6	15.5	4.04
CSc1ccc(/C=C2/C(C)=C(CC(=O)NCCN3CCNCC3)c3cc(F)ccc32)cc1	7.66	6.66	2.98
CCN(CCN(C)C)C(=O)CC1=C(C)/C(=C/c2ccc(SC)cc2)c2ccc(F)cc21	3.96	5.07	1.36
CNCCN(C)C(=O)CC1=C(C)/C(=C/c2ccc(SC)cc2)c2ccc(F)cc21	5.84	6.75	2.8
CC1=C(CC(=O)NCCN2CCCC2)c2cc(F)ccc2/C1=C\c1ccncc1	7.19	10.2	2.68
CSc1ccc(/C=C2/C(C)=C(CC(=O)N3CCC(N4CCCCC4)CC3)c3cc(F)ccc32)cc1	2.61	4.06	1.06
COc1cc(/C=C2/C(C)=C(CC(=O)NCCCN(C)C)c3cc(F)ccc32)cc(OC)c1OC	10.8	13	6.08
CSc1ccc(/C=C2/C(C)=C(CC(=O)NCc3ccc(N(C)C)cc3)c3cc(F)ccc32)cc1	> 50	> 50	> 50
CSc1ccc(/C=C2/C(C)=C(CC(=O)NCCN3CCCC3)c3cc(F)ccc32)cc1	3.78	5.27	1.81
CSc1ccc(/C=C2/C(C)=C(CC(=O)NCc3ccco3)c3cc(F)ccc32)cc1	3.4	13	2.08
CSc1ccc(/C=C2/C(C)=C(CC(=O)N3CCN(C)CC3)c3cc(F)ccc32)cc1	11.5	13.4	4.29
